Results published in ChEMBL document CHEMBL4196129, “Structural Optimization and Characterization of Potent Analgesic Macrocyclic Analogues of Neurotensin (8-13)” (J Med Chem, 2018).
Active and inactive are the calls of the source. The rule behind the calls is not given here. Starred links: 1 amine or outer side, 2 acyl side, 3 side chain; linkers in the order of their positions; H or OH if unused. Positions of bridges follow the written chain, without caps; N, C: chain ends. Non-standard residues stand in square brackets, D forms with d. Residues, ends and D or L forms follow the SMILES beside them. *: point of attachment. X6 = C=CCc1cc(C[C@H](N[*:1])C(=O)[*:2])ccc1O; NMeR = CN[C@@H](CCCNC(=N)N)C(=O)O; X7 = C=CCCCCCCC(=O)*

Assays:
[1] = tested on: Rattus norvegicus; assay: Analgesic activity in Sprague-Dawley rat assessed as increase in tail withdrawal latency at 30 ug/kg, it measured every 10 mins up to 60 mins by tail flick test; type: functional, organism-based
In short: (§1)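 Adult male Sprague-Dawley rats (225-300 g), acclimatized 5 min/day for 3 days. Baseline tail-flick latency taken before injection. Dosing under light isoflurane anesthesia, intrathecal at L5-L6, compound in 0.9% saline; saline alone as control. Latency to heat (light beam) read every 10 min up to 60 min. %MPE taken at 10 min post-injection.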

[2] = tested on: Rattus norvegicus; assay: Hypotensive activity in Sprague-Dawley rat assessed as reduction in arterial blood pressure in first phase at 0.01 mg/kg, iv measured every second up to 900 secs
[3] = tested on: Rattus norvegicus; assay: Induction of hypothermia in Sprague-Dawley rat assessed as reduction in body temperature at 30 ug/kg, it after 60 mins; type: functional, organism-based
In short: (§2)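 Rectal thermistor temperature in adult Sprague-Dawley rats acclimatized 5 min/day for 3 days. Baseline taken, then readings every 10 min to 60 min after intrathecal dosing in 0.9% saline, at 0.3, 1, 3, 10 and 30 µg/kg for the dose-response series. Single-dose comparisons at 30 µg/kg read only at 60 min. Change from baseline per animal; AUC per dose used for ED50.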

[4] = tested on: Rattus norvegicus; assay: Analgesic activity in formalin-induced Sprague-Dawley rat pain model assessed as inhibition of nociceptive response in right hind paw at 30 ug/kg, it measured for 21 to 60 mins; type: functional, organism-based
In short: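 Male Sprague-Dawley rats dosed intrathecally at 30 µg/kg in 0.9% saline; 5 min later, 50 µl of 2% formaldehyde given into the right hind paw plantar surface. Weighted pain score (0-3) recorded per 3-min block over 60 min. Acute phase 0-9 min, inflammatory phase 21-60 min.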

[5] = tested on: Rattus norvegicus; assay: Hypotensive activity in Sprague-Dawley rat assessed as reduction in arterial blood pressure in third phase at 0.01 mg/kg, iv measured every second up to 900 secs; type: functional, organism-based
In short: (§3)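 Sprague-Dawley rats anesthetized with ketamine/xylazine (87:13 mg/kg, i.m.) on a heated pad. Compound given i.v. via jugular vein catheter at 0.01 mg/kg (1 mL/kg over 5-10 s); saline as control. Arterial pressure recorded each second for 900 s. Change in mean arterial pressure taken from basal level; n=3-5 rats.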

[6] = target: T1, Neurotensin receptor type 1 (Homo sapiens, UniProt P30989); assay: Displacement of [3H]-neurotensin from NTS1 receptor (unknown origin) after 20 mins by liquid scintillation counting analysis
[7] = tested on: Rattus norvegicus; assay: Analgesic activity in it dosed Sprague-Dawley rat assessed as increase in tail withdrawal latency measured every 10 mins up to 60 mins by tail flick test; type: functional; in short: as §1
[8] = tested on: Rattus norvegicus; assay: Hypotensive activity in Sprague-Dawley rat assessed as reduction in arterial blood pressure in first phase at 0.01 mg/kg, iv measured every second up to 900 secs; type: functional; in short: as §3
[9] = tested on: Rattus norvegicus; assay: Analgesic activity in Sprague-Dawley rat assessed as increase in tail withdrawal latency at 30 ug/kg, it measured at 10 mins post injection by tail flick test relative to control; type: functional; in short: as §1
[10] = tested on: Rattus norvegicus; assay: Induction of hypothermia in it dosed Sprague-Dawley rat assessed as reduction in body temperature measured every 10 mins up to 60 mins; type: functional; in short: as §2
[11] = Half life in rat plasma by UPLC-MS analysis; type: ADME, cell-free
In short: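 Quenched with acetonitrile/ethanol (1:1) plus 0.5% nicotinamide, centrifuged and filtered. Parent peptide measured by UPLC-MS; half-life from a one-phase decay fit.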

[12] = target: T1, Neurotensin receptor type 1; assay: Displacement of [125I]Tyr3-neurotensin from human NTS1 receptor expressed in CHOK1 cell membranes after 60 mins by gamma counting analysis
[13] = tested on: Rattus norvegicus; assay: Analgesic activity in Sprague-Dawley rat assessed as increase in tail withdrawal latency at 1 ug/kg, it measured every 10 mins up to 60 mins by tail flick test; type: functional, organism-based; in short: as §1
[14] = tested on: Rattus norvegicus; assay: Induction of hypothermia in Sprague-Dawley rat assessed as reduction in body temperature at 0.3 to 30 ug/kg, it after 60 mins; type: functional, organism-based; in short: as §2
[15] = tested on: Rattus norvegicus; assay: Analgesic activity in Sprague-Dawley rat assessed as increase in tail withdrawal latency at 10 ug/kg, it measured every 10 mins up to 60 mins by tail flick test; type: functional, organism-based; in short: as §1
[16] = target: T1, Neurotensin receptor type 1; assay: Agonist activity at GFP10/beta-arrestin1-Rluc2 fused human NTS1 expressed in CHO-K1 cell membranes assessed as beta-arrestin1 recruitment after 20 mins by BRET assay; type: functional, cell-based
[17] = target: T1, Neurotensin receptor type 1; assay: Agonist activity at Galpha13-Rluc2/Gbeta1/GFP10-Ggamma1 fused human NTS1 expressed in CHO-K1 cell membranes assessed as Galpha13 activation after 5 mins by BRET assay; type: functional, cell-based
[18] = target: T1, Neurotensin receptor type 1; assay: Agonist activity at Galphaq-Rluc2/Gbeta1/GFP10-Ggamma1 fused human NTS1 expressed in CHO-K1 cell membranes assessed as Galphaq activation after 5 mins by BRET assay; type: functional, cell-based
[19] = target: T1, Neurotensin receptor type 1; assay: Agonist activity at GFP10/beta-arrestin2-Rluc2 fused human NTS1 expressed in CHO-K1 cell membranes assessed as beta-arrestin2 recruitment after 20 mins by BRET assay; type: functional, cell-based
[20] = target: T1, Neurotensin receptor type 1; assay: Displacement of [125I]Tyr3-neurotensin from human NTS1 receptor (end Leu 194 residues) expressed in CHO cells; type: cell-based
In short: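 Membranes from CHO-K1 cells stably expressing hNTS1 (15 µg) incubated with 45 pM 125I-[Tyr3]-NT in 50 mM Tris-HCl pH 7.5, 0.2% BSA. Analogue at 10^-11 to 10^-4 M for 60 min at 25°C, then filtration and gamma counting. Nonspecific binding defined with 10^-5 M NT(8-13).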

T1 sequence (P30989 whole entry): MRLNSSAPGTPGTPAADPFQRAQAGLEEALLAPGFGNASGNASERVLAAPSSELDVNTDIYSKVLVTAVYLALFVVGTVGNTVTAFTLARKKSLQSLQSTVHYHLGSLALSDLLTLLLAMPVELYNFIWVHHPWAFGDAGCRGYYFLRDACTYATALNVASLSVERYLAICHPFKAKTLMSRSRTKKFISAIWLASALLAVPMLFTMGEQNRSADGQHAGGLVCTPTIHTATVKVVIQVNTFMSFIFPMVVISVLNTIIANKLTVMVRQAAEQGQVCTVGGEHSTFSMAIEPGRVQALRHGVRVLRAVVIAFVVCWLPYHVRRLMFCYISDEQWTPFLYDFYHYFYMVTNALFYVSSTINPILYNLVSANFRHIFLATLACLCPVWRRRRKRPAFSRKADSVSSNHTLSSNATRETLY

For CC[C@H](C)[C@H](NC(=O)[C@H]1Cc2ccc(O)c(c2)CC=CCCCCCC[C@](C)(N)C(=O)N[C@@H](CCCCN)C(=O)N2CCC[C@H]2C(=O)N1)C(=O)N[C@@H](CC(C)C)C(=O)O, the Activity [1] was “Active”, the Activity [2] was “Active” and the deltaT [3] was 2 °C. The Activity [4] was “Active” and the Activity [5] was “inactive”.

Compound CC(C)C[C@H](NC(=O)[C@@H]1CCC(=O)NCC(=O)N(C)[C@@H](CCCNC(=N)N)C(=O)N[C@@H](CCCCN)C(=O)N2CCC[C@H]2C(=O)N[C@@H](Cc2c[nH]c3ccccc23)C(=O)N1)C(=O)O (G[NMeR]KPWEL-OH; lactam N-6) has a Ki [6] of 3500 nM.

With CC[C@H](C)[C@H](NC(=O)[C@@H]1Cc2ccc(O)c(c2)CC=CCNCCC[C@H](N)C(=O)N[C@@H](CCCCN)C(=O)N2CCC[C@H]2C(=O)N1)C(=O)N[C@@H](CC(C)C)C(=O)O [listing 1 of 2 here] the ED50 [7] was 4.63 µg/kg, the Activity [8] was 25 mmHg and the MPE [9] was 50%. The ED50 [10] was 1.96 µg/kg.

Compound CC[C@H](C)[C@H](NC(=O)[C@@H]1Cc2ccc(O)c(c2)CC=CCCCNCCCC[C@H](N)C(=O)N[C@@H](CCCCN)C(=O)N2CCC[C@H]2C(=O)N1)C(=O)N[C@@H](CC(C)C)C(=O)O has a half-life [11] of 0.3 h.

For C=CCCCCCCC(=O)N[C@@H](CCCCN)C(=O)N1CCC[C@H]1C(=O)N[C@@H](Cc1ccc(O)c(CC=C)c1)C(=O)N[C@H](C(=O)N[C@@H](CC(C)C)C(=O)O)[C@@H](C)CC (X7-KP[X6]IL-OH), the Ki [12] was > 10000 nM.

For CC[C@H](C)[C@H](NC(=O)[C@H]1Cc2ccc(O)c(c2)CC=CCNCCC[C@@H](N)C(=O)N[C@@H](CCCCN)C(=O)N2CCC[C@H]2C(=O)N1)C(=O)N[C@@H](CC(C)C)C(=O)O, the Activity [7] was “Dose-dependent effect”, the Activity [13] was “inactive” and the Activity [1] was “Active”. For the same compound, the deltaT [14] was 2 °C, the Activity [2] was “Active” and the Activity [10] was “Dose-dependent effect”. For the same compound, the Activity [15] was “Active”, the Activity [4] was “Active” and the Activity [5] was “inactive”.

In the case of CC[C@H](C)[C@H](NC(=O)[C@@H]1Cc2ccc(O)c(c2)CC=CCCCCCCC(=O)N[C@@H](CCCCN)C(=O)N2CCC[C@H]2C(=O)N1)C(=O)N[C@@H](CC(C)C)C(=O)O, the EC50 ([16]; cho-k1) is reported as 1500 nM, the Ki [12] is reported as 5600 nM and the EC50 ([17]; cho-k1) is reported as 433 nM.

In the case of CCOC(=O)[C@H](CC(C)C)NC(=O)[C@@H](NC(=O)[C@H](Cc1c[nH]c2ccccc12)NC(=O)[C@@H]1CCCN1C(=O)[C@H](CCCCN)NC(=O)[C@@H](N)CCCCN)C(C)(C)C [listing 1 of 2 here], the Ki [12] is reported as 159 nM.

CC[C@H](C)[C@H](NC(=O)[C@@H]1Cc2ccc(O)c(c2)CC=CCN(S(=O)(=O)c2ccccc2[N+](=O)[O-])CCCC[C@H](N)C(=O)N[C@@H](CCCCN)C(=O)N2CCC[C@H]2C(=O)N1)C(=O)N[C@@H](CC(C)C)C(=O)O showed a half-life [11] of 1.4 h.

With CC[C@H](C)[C@H](NC(=O)[C@@H]1Cc2ccc(O)c(c2)CC=CCCCCCC[C@](C)(N)C(=O)N[C@@H](CCCCN)C(=O)N2CCC[C@H]2C(=O)N1)C(=O)N[C@@H](CC(C)C)C(=O)O [listing 1 of 2 here] the Activity [8] was 25 mmHg and the MPE [9] was 70%.

In the case of CCOC(=O)[C@H](CC(C)C)NC(=O)[C@@H](NC(=O)[C@H](Cc1c[nH]c2ccccc12)NC(=O)[C@@H]1CCCN1C(=O)[C@H](CCCCN)NC(=O)[C@@H](N)CCCCN)C(C)(C)C [listing 2 of 2 here], the Activity [8] is reported as 25 mmHg and the MPE [9] is reported as 75%.

CC[C@H](C)[C@H](NC(=O)[C@@H]1Cc2ccc(O)c(c2)CC=CCNCC[C@H](N)C(=O)N[C@@H](CCCCN)C(=O)N2CCC[C@H]2C(=O)N1)C(=O)N[C@@H](CC(C)C)C(=O)O gave a half-life [11] of 2.5 h.

For CC[C@H](C)[C@H](NC(=O)[C@@H]1Cc2ccc(O)c(c2)CC=CCNCCC[C@H](N)C(=O)N[C@@H](CCCCN)C(=O)N2CCC[C@H]2C(=O)N1)C(=O)N[C@@H](CC(C)C)C(=O)O [listing 2 of 2 here], the EC50 [16] was 4 nM, the EC50 [18] was 3 nM and the EC50 [17] was 11 nM. It also gave a half-life [11] of 0.5 to 0.65 h.

With CC[C@H](C)[C@H](NC(=O)[C@@H]1Cc2ccc(O)c(c2)CC=CCNCCCC[C@@H](N)C(=O)N[C@@H](CCCCN)C(=O)N2CCC[C@H]2C(=O)N1)C(=O)N[C@@H](CC(C)C)C(=O)O the half-life [11] was 24 h.

Compound CC(C)C[C@H](NC(=O)[C@@H]1CCC(=O)N[C@@H](CCCNC(=N)N)C(=O)N[C@@H](CCCCN)C(=O)N2CCC[C@H]2C(=O)N[C@@H](Cc2c[nH]c3ccccc23)C(=O)N1)C(=O)O (RKPWEL-OH; lactam N-5) has a Ki [6] of 190 nM.

Work on CC[C@H](C)[C@H](NC(=O)[C@@H]1Cc2ccc(O)c(c2)CC=CCNCCCCCC(=O)N[C@@H](CCCCN)C(=O)N2CCC[C@H]2C(=O)N1)C(=O)N[C@@H](CC(C)C)C(=O)O yielded an EC50 [16] of 96 nM, a Ki [12] of 656 nM and a half-life [11] of 24 h.

For C=CCNCCCC[C@H](N)C(=O)N[C@@H](CCCCN)C(=O)N1CCC[C@H]1C(=O)N[C@@H](Cc1ccc(O)c(CC=C)c1)C(=O)N[C@H](C(=O)N[C@@H](CC(C)C)C(=O)O)[C@@H](C)CC, the EC50 [19] was 9 nM, the EC50 [16] was 15 nM and the EC50 [18] was 7 nM. The half-life [11] was 0.0833 h.

For CCOC(=O)[C@H](CC(C)C)NC(=O)[C@@H](NC(=O)[C@H](Cc1c[nH]c2ccccc12)NC(=O)[C@H]1CCCN1C(=O)[C@H](CCCCN)NC(=O)[C@@H](N)CCCCN)C(C)(C)C, the Activity [2] was “Active”, the deltaT [3] was 2 °C and the Activity [4] was “Active”. The Activity [5] was “Active”.

Work on CC[C@H](C)[C@H](NC(=O)[C@@H]1Cc2ccc(O)c(c2)CC=CCCCCCC[C@](C)(N)C(=O)N[C@@H](CCCCN)C(=O)N2CCC[C@H]2C(=O)N1)C(=O)N[C@@H](CC(C)C)C(=O)O [listing 2 of 2 here] yielded an EC50 [19] of 28 nM and a half-life [11] of 24 h.

CC[C@H](C)[C@H](NC(=O)[C@@H]1Cc2ccc(cc2)OCCCCCC(=O)N[C@@H](CCCNC(=N)N)C(=O)N2CCC[C@H]2C(=O)N1)C(=O)N[C@@H](CC(C)C)C(=O)O showed a Ki [20] of 450 nM.

Work on CC[C@H](C)[C@H](NC(=O)[C@@H]1Cc2ccc(O)c(c2)CC=CCCNCCCC[C@H](N)C(=O)N[C@@H](CCCCN)C(=O)N2CCC[C@H]2C(=O)N1)C(=O)N[C@@H](CC(C)C)C(=O)O yielded a half-life [11] of 0.25 h.
